ChEMBL document CHEMBL1129492, “Structure-activity relationships among 2-substituted 5,6-dichloro-, 4,6-dichloro-, and 4,5-dichloro-1-[(2-hydroxyethoxy) methyl]- and -1-[(1,3-dihydroxy-2-propoxy) methyl]benzimidazoles” (J Med Chem, 1996)

Columns and labels:
Human alphaherpesvirus 1 = experiment: Antiviral activity against herpes simplex virus type 1 (HSV-1) in an ELISA assay; type: functional, organism-based
In short: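 BSC-1 cells (10 000/well, MEM(E) + 10% calf serum) incubated overnight at 37 °C, then given drug in quadruplicate with HSV-1 at 100 PFU/well. After 3 days at 37 °C, plates were blocked and probed with HRP-conjugated rabbit anti-HSV-1 antibody and developed with tetramethylbenzidine. Absorbance was read at 450 and 570 nm. Percent reduction was taken versus virus without drug.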

KB [1] = experiment: Inhibitory activity of compound against KB cell growth [>-indicates IC50/IC90 was not reached at the noted (highest) concentration tested]; type: functional, cell-based; conditions: Homo sapiens
In short: (§1)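 KB cells plated at 3000-5000 cells/well and held overnight at 37 °C. Compound added in quadruplicate at six to eight concentrations, then 48 h at 37 °C in CO₂ (about two population doublings). Cells fixed with 95% ethanol, stained with 0.1% crystal violet, dye eluted with acidified ethanol and read at 570 nm. IC50 from regression.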

Human betaherpesvirus 5 [2] = experiment: Antiviral activity against human cytomegalovirus (HCM virus) in plaque assay; type: functional, organism-based
In short: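 HCMV Towne strain (plaque-purified P_O) at ca. 100 PFU/cm² on HFF cell sheets. After adsorption, compound in growth medium was added to duplicate wells at four to eight concentrations. Incubated 7 days at 37 °C, then crystal violet staining and microscopic plaque counts. Percent plaque reduction versus no drug; IC50 from regression lines.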

HFF = experiment: Visual cytotoxicity of compound on HFF cells at time of HCMV plaque enumeration; type: functional, cell-based; conditions: Homo sapiens
In short: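 Stationary, uninfected HFF cells in the HCMV plaque assay were scored microscopically for cytotoxicity when plaques were enumerated, after 7 days at 37 °C.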

KB [3] = experiment: Inhibitory activity of compound against KB cell growth; type: functional, cell-based; conditions: Homo sapiens; in short: as §1
Human betaherpesvirus 5 [4] = experiment: Antiviral activity of compound against HCM virus in yield reduction experiments; type: functional
In short: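 HFF cells infected with HCMV (Towne) at moi 0.5-1 PFU/cell, then given compound serially diluted 1:3 (100 to 0.14 µM) in duplicate. After 7 days at 37 °C, one freeze-thaw cycle. Progeny virus was titered by 1:3 serial dilution on fresh HFF monolayers with plaque counting. IC90 reported.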

Human betaherpesvirus 5 [5] = experiment: Antiviral activity of compound against HCMvirus in yield reduction experiments; type: functional
In short: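 HCMV Towne strain (plaque-purified isolate P_O) grown on HFF cells in 96-well dishes, infected at moi 0.5-1 PFU/cell. After adsorption, compound added in 1:3 serial dilutions from 100 to 0.14 µM, in duplicate. 7 days at 37 °C, then one freeze-thaw. Progeny titred by plaque count on fresh HFF monolayers.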

| SMILES | IC50 (Human alphaherpesvirus 1) [µM] | IC50 (KB [1]) [µM] | IC50 (Human betaherpesvirus 5 [2]) [µM] | IC50 (KB [3]) [µM] | IC90 (Human betaherpesvirus 5 [4]) [µM] | IC50 (HFF) [µM] | IC90 (Human betaherpesvirus 5 [5]) [µM] |
| --- | --- | --- | --- | --- | --- | --- | --- |
| Nc1nc2cc(Cl)c(Cl)cc2n1COCCO | > 100 |  | > 100 | > 100 |  | > 100 |  |
| CNc1nc2cc(Cl)c(Cl)cc2n1COCCO | > 100 |  | > 100 | > 100 |  | > 100 |  |
| Nc1nc2c(Cl)c(Cl)ccc2n1COCCO | > 100 |  | > 100 | > 100 |  | > 100 |  |
| OCCOCn1cnc2c(Cl)cc(Cl)cc21 | > 100 |  | > 100 | > 100 |  | > 100 |  |
| OCC(CO)OCn1c(Br)nc2c(Cl)cc(Cl)cc21 |  | > 100 | 136 |  | 50 | 161 |  |
| Nc1nc2cc(Cl)c(Cl)cc2n1COC(CO)CO | > 100 | > 100 | > 100 |  |  | > 100 |  |
| CNc1nc2c(Cl)cc(Cl)cc2n1COC(CO)CO |  |  | > 100 |  |  | 100 |  |
| OCC(CO)OCn1c(Br)nc2cc(Cl)c(Cl)cc21 | 100 | > 100 | > 100 |  | 25 | > 100 |  |
| OCCOCn1c(Cl)nc2cc(Cl)c(Cl)cc21 | > 100 |  | > 320 | > 320 |  | > 320 |  |
| CN(C)c1nc2c(Cl)cc(Cl)cc2n1COC(CO)CO | > 100 | > 100 | > 100 |  |  | > 100 |  |
| OCC(CO)OCn1cnc2cc(Cl)c(Cl)cc21 | > 100 | > 100 | > 100 |  |  | > 100 |  |
| OCC(CO)OCn1c(S)nc2c(Cl)cc(Cl)cc21 | > 100 | > 100 | > 100 |  |  | > 100 |  |
| OCC(CO)OCn1cnc2c(Cl)c(Cl)ccc21 | > 100 | > 100 | > 100 |  |  | > 100 |  |
| Nc1nc2c(Cl)c(Cl)ccc2n1COC(CO)CO | > 100 | > 100 | > 100 |  |  | > 100 |  |
| OC[C@H]1O[C@H](n2c(Br)nc3cc(Cl)c(Cl)cc32)[C@@H](O)[C@H]1O |  | > 100 |  |  |  |  | 0.2 |
| Nc1nc2c(Cl)cc(Cl)cc2n1COC(CO)CO |  |  | > 100 |  |  | 100 |  |

| SMILES | IC50 (Human alphaherpesvirus 1) [µM] | IC50 (KB [1]) [µM] | IC50 (Human betaherpesvirus 5 [2]) [µM] | IC50 (KB [3]) [µM] | IC90 (Human betaherpesvirus 5 [4]) [µM] | IC50 (HFF) [µM] | IC90 (Human betaherpesvirus 5 [5]) [µM] |
| --- | --- | --- | --- | --- | --- | --- | --- |
| OCC(CO)OCn1c(S)nc2c(Cl)c(Cl)ccc21 | > 100 | > 100 | > 100 |  |  | > 100 |  |
| OCCOCn1c(SCc2ccccc2)nc2cc(Cl)c(Cl)cc21 | 45 |  | 40 | 55 |  | 32 |  |
| CN(C)c1nc2cc(Cl)c(Cl)cc2n1COC(CO)CO | > 100 | > 100 | > 100 |  |  | > 100 |  |
| OCCOCn1c(S)nc2cc(Cl)c(Cl)cc21 | > 100 |  | > 100 | > 100 |  | 100 |  |
| OCCOCn1c(SCc2ccccc2)nc2c(Cl)c(Cl)ccc21 | > 100 |  | 30 | 35 |  | 32 |  |
| CNc1nc2c(Cl)c(Cl)ccc2n1COC(CO)CO | > 100 | > 100 | > 100 |  |  | > 100 |  |
| OCCOCn1c(Br)nc2c(Cl)cc(Cl)cc21 | > 100 |  | > 100 | > 100 |  | > 100 |  |
| OCC(CO)OCn1c(S)nc2cc(Cl)c(Cl)cc21 | 55 | > 100 | > 100 |  |  | > 100 |  |
| OCCOCn1c(Cl)nc2c(Cl)cc(Cl)cc21 | > 100 |  | > 100 |  |  |  |  |
| CNc1nc2cc(Cl)c(Cl)cc2n1COC(CO)CO | > 100 | > 100 | > 100 |  |  | > 100 |  |
| OCC(CO)OCn1c(SCc2ccccc2)nc2cc(Cl)c(Cl)cc21 | > 100 | > 100 | > 100 |  |  | > 100 |  |
| OCCOCn1c(Br)nc2cc(Cl)c(Cl)cc21 | > 100 |  | > 100 | > 100 |  | > 100 |  |
| CN(C)c1nc2cc(Cl)c(Cl)cc2n1COCCO | > 100 |  | > 100 | > 100 |  | > 100 |  |
| OCCOCn1c(Br)nc2c(Cl)c(Cl)ccc21 | > 100 |  | > 100 | > 100 |  | > 100 |  |
| OC[C@H]1O[C@@H](n2c(Cl)nc3cc(Cl)c(Cl)cc32)[C@H](O)[C@@H]1O |  |  |  |  |  |  | 1.4 |
| Nc1nc2c(ncn2COC(CO)CO)c(=O)[nH]1 [GANCICLOVIR] |  | > 100 |  |  | 1.6 | > 100 |  |

The next lines start with results.

| IC50 (Human alphaherpesvirus 1) [µM] | IC50 (KB [1]) [µM] | IC50 (Human betaherpesvirus 5 [2]) [µM] | IC50 (KB [3]) [µM] | IC90 (Human betaherpesvirus 5 [4]) [µM] | SMILES | IC50 (HFF) [µM] | IC90 (Human betaherpesvirus 5 [5]) [µM] |
| --- | --- | --- | --- | --- | --- | --- | --- |
| > 100 | > 100 | > 100 |  |  | OCC(CO)OCn1c(Cl)nc2cc(Cl)c(Cl)cc21 | > 100 |  |
| > 100 |  | > 100 | > 100 |  | CNc1nc2c(Cl)c(Cl)ccc2n1COCCO | > 100 |  |
| > 100 | > 100 | > 100 |  |  | CN(C)c1nc2c(Cl)c(Cl)ccc2n1COC(CO)CO | > 100 |  |
| > 100 |  | > 100 | > 100 |  | OCCOCn1cnc2cc(Cl)c(Cl)cc21 | > 100 |  |
| > 100 |  | > 100 | > 100 |  | OCCOCn1cnc2c(Cl)c(Cl)ccc21 | > 100 |  |
| > 100 |  | 50 | > 100 |  | OCCOCn1c(SCc2ccccc2)nc2c(Cl)cc(Cl)cc21 | 32 |  |
| > 100 |  | > 100 | > 100 |  | OCCOCn1c(S)nc2c(Cl)cc(Cl)cc21 | > 100 |  |
| 100 | > 100 | > 100 |  |  | OCC(CO)OCn1c(Cl)nc2c(Cl)c(Cl)ccc21 | > 100 |  |
| 100 |  | > 100 | > 100 |  | Nc1nc2c(Cl)cc(Cl)cc2n1COCCO |  |  |
| 55 | 60 | 35 |  |  | OCC(CO)OCn1c(SCc2ccccc2)nc2c(Cl)c(Cl)ccc21 | 32 |  |
|  |  | > 100 |  |  | OCC(CO)OCn1c(Cl)nc2c(Cl)cc(Cl)cc21 | > 100 |  |
| > 100 |  | > 100 | > 100 |  | OCCOCn1c(Cl)nc2c(Cl)c(Cl)ccc21 | > 100 |  |
| > 100 |  | > 100 | > 100 |  | OCCOCn1c(S)nc2c(Cl)c(Cl)ccc21 | > 100 |  |
| > 100 |  | > 100 |  |  | CN(C)c1nc2c(Cl)cc(Cl)cc2n1COCCO |  |  |
| > 100 | > 100 | > 100 |  |  | OCC(CO)OCn1c(Br)nc2c(Cl)c(Cl)ccc21 | > 100 |  |
| > 100 |  | > 100 | > 100 |  | CNc1nc2c(Cl)cc(Cl)cc2n1COCCO | > 100 |  |
